Reference: ChEMBL document CHEMBL1152757, “Stereoselective synthesis and biological evaluation of syn-1-amino-3-[18F]fluorocyclobutyl-1-carboxylic acid as a potential positron emission tomography brain tumor imaging agent” (Bioorg Med Chem, 2009)

Tests used:
Brain [1] = experiment: Biodistribution in brain of rat 9L cells implanted Fischer rat at 15 to 30 uCi, iv after 120 mins by gamma-counter; format: ADME, organism-based; details: in vivo, 2 h
Method in brief: (§1)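 Male Fischer 344 rats (125-175 g) implanted intracranially by stereotactic injection of 5 × 10^4 9L gliosarcoma cells. Used 10-12 days after implantation. Tracer given into the tail vein at 15-30 µCi in 0.1-0.3 mL sterile saline. Groups of 4 were sacrificed at 15, 30, 60 and 120 min. Tissues were weighed and gamma-counted against dose standards, and counts decay-corrected to %ID/g (mean ± SD). One-way ANOVA.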

[2] = Ratio of drug level from tumor to brain of rat 9L cells implanted Fischer rat at 15 to 30 uCi, iv after 30 mins by gamma-counter; format: ADME, organism-based; details: in vivo, 0.5 h
Method in brief: (§2)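 Male Fischer 344 rats (125-175 g) received intracranial implants of 9L cells (5 × 10^4 cells) and were used 10-12 days later. Tracer was given by tail vein at 15-30 µCi in 0.1-0.3 mL sterile saline. Groups of 4 were killed at each time point. Tissues were weighed and gamma counted against dose standards with decay correction, giving %ID/g (mean). The ratio is tumor %ID/g over normal brain %ID/g.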

Lung = experiment: Biodistribution in lung of rat 9L cells implanted Fischer rat at 15 to 30 uCi, iv after 60 mins by gamma-counter; format: ADME, organism-based; details: in vivo, 1 h; method in brief: as §1
Kidney [3] = experiment: Biodistribution in kidney of rat 9L cells implanted Fischer rat at 15 to 30 uCi, iv after 15 mins by gamma-counter; format: ADME, organism-based; details: in vivo, 0.25 h; method in brief: as §1
Heart [4] = experiment: Biodistribution in heart of rat 9L cells implanted Fischer rat at 15 to 30 uCi, iv after 30 mins by gamma-counter; format: ADME, organism-based; details: in vivo, 0.5 h; method in brief: as §1
Bone = experiment: Biodistribution in bone of rat 9L cells implanted Fischer rat at 15 to 30 uCi, iv after 120 mins by gamma-counter; format: ADME, organism-based, Bone element; details: in vivo, 2 h; method in brief: as §1
Kidney [5] = experiment: Biodistribution in kidney of rat 9L cells implanted Fischer rat at 15 to 30 uCi, iv after 60 mins by gamma-counter; format: ADME, organism-based; details: in vivo, 1 h; method in brief: as §1
9L = experiment: Drug uptake in rat 9L cells assessed as intracellular accumulation after 30 mins measured per 5 x 10^5 cells by gamma-counter; format: ADME, cell-based; details: 0.5 h
Method in brief: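 9L cells were grown in DMEM with 10% FCS and penicillin/streptomycin, then trypsinized and washed twice in HBSS. About 5 × 10^5 cells received 5 µCi tracer in amino acid-free HBSS for 30 min at 37 °C, without or with 10 mM BCH (L-type inhibitor). Cells were centrifuged and rinsed twice with ice-cold HBSS, then gamma-counted with decay correction. Uptake expressed as % of standard per 5 × 10^5 cells. Triplicates, 1-way ANOVA.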

Kidney [6] = experiment: Biodistribution in kidney of rat 9L cells implanted Fischer rat at 15 to 30 uCi, iv after 120 mins by gamma-counter; format: ADME, organism-based; details: in vivo, 2 h; method in brief: as §1
[7] = Biodistribution in tumor of rat 9L cells implanted Fischer rat at 15 to 30 uCi, iv after 15 mins by gamma-counter; format: ADME, organism-based, Neoplasm; details: in vivo, 0.25 h; method in brief: as §1
Pancreas = experiment: Biodistribution in pancreas of rat 9L cells implanted Fischer rat at 15 to 30 uCi, iv after 120 mins by gamma-counter; format: ADME, organism-based; details: in vivo, 2 h; method in brief: as §1
Heart [8] = experiment: Biodistribution in heart of rat 9L cells implanted Fischer rat at 15 to 30 uCi, iv after 15 mins by gamma-counter; format: ADME, organism-based; details: in vivo, 0.25 h; method in brief: as §1
[9] = Ratio of drug level from tumor to brain of rat 9L cells implanted Fischer rat at 15 to 30 uCi, iv after 120 mins by gamma-counter; format: ADME, organism-based; details: in vivo, 2 h; method in brief: as §2
Blood [10] = experiment: Biodistribution in blood of rat 9L cells implanted Fischer rat at 15 to 30 uCi, iv after 120 mins by gamma-counter; format: ADME, organism-based; details: in vivo, 2 h; method in brief: as §1
Blood [11] = experiment: Biodistribution in blood of rat 9L cells implanted Fischer rat at 15 to 30 uCi, iv after 15 mins by gamma-counter; format: ADME, organism-based; details: in vivo, 0.25 h; method in brief: as §1
Brain [12] = experiment: Biodistribution in brain of rat 9L cells implanted Fischer rat at 15 to 30 uCi, iv after 15 mins by gamma-counter; format: ADME, organism-based; details: in vivo, 0.25 h; method in brief: as §1
Liver [13] = experiment: Biodistribution in liver of rat 9L cells implanted Fischer rat at 15 to 30 uCi, iv after 30 mins by gamma-counter; format: ADME, organism-based; details: in vivo, 0.5 h; method in brief: as §1
[14] = Biodistribution in testis of rat 9L cells implanted Fischer rat at 15 to 30 uCi, iv after 30 mins by gamma-counter; format: ADME, organism-based; details: in vivo, 0.5 h; method in brief: as §1
Kidney [15] = experiment: Biodistribution in kidney of rat 9L cells implanted Fischer rat at 15 to 30 uCi, iv after 30 mins by gamma-counter; format: ADME, organism-based; details: in vivo, 0.5 h; method in brief: as §1
[16] = Ratio of drug level from tumor to brain of rat 9L cells implanted Fischer rat at 15 to 30 uCi, iv after 15 mins by gamma-counter; format: ADME, organism-based; details: in vivo, 0.25 h; method in brief: as §2
Muscle tissue = experiment: Biodistribution in muscle of rat 9L cells implanted Fischer rat at 15 to 30 uCi, iv after 120 mins by gamma-counter; format: ADME, organism-based; details: in vivo, 2 h; method in brief: as §1
[17] = Biodistribution in testis of rat 9L cells implanted Fischer rat at 15 to 30 uCi, iv after 120 mins by gamma-counter; format: ADME, organism-based; details: in vivo, 2 h; method in brief: as §1
[18] = Biodistribution in testis of rat 9L cells implanted Fischer rat at 15 to 30 uCi, iv after 15 mins by gamma-counter; format: ADME, organism-based; details: in vivo, 0.25 h; method in brief: as §1
Liver [19] = experiment: Biodistribution in liver of rat 9L cells implanted Fischer rat at 15 to 30 uCi, iv after 15 mins by gamma-counter; format: ADME, organism-based; details: in vivo, 0.25 h; method in brief: as §1
Heart [20] = experiment: Biodistribution in heart of rat 9L cells implanted Fischer rat at 15 to 30 uCi, iv after 60 mins by gamma-counter; format: ADME, organism-based; details: in vivo, 1 h; method in brief: as §1
Liver [21] = experiment: Biodistribution in liver of rat 9L cells implanted Fischer rat at 15 to 30 uCi, iv after 60 mins by gamma-counter; format: ADME, organism-based; details: in vivo, 1 h; method in brief: as §1
[22] = Biodistribution in tumor of rat 9L cells implanted Fischer rat at 15 to 30 uCi, iv after 60 mins by gamma-counter; format: ADME, organism-based, Neoplasm; details: in vivo, 1 h; method in brief: as §1

Drug uptake (Brain [1]): 0.25 % ID/g | Ratio [2]: 11.5 | Drug uptake (Lung): 0.42 % ID/g | Drug uptake (Kidney [3]): 0.76 % ID/g | Drug uptake (Heart [4]): 0.47 % ID/g | Drug uptake (Bone): 0.2 % ID/g | Drug uptake (Kidney [5]): 0.7 % ID/g | Drug uptake (9L): 15.8 %ID | Drug uptake (Kidney [6]): 0.56 % ID/g | Drug uptake [7]: 1.4 % ID/g | Drug uptake (Pancreas): 2.78 % ID/g | Drug uptake (Heart [8]): 0.43 % ID/g | Ratio [9]: 7.7 | Drug uptake (Blood [10]): 0.26 % ID/g | Drug uptake (Blood [11]): 0.36 % ID/g | Drug uptake (Brain [12]): 0.2 % ID/g | Drug uptake (Liver [13]): 0.6 % ID/g | Drug uptake [14]: 0.27 % ID/g | Drug uptake (Kidney [15]): 0.8 % ID/g | Ratio [16]: 7.2 | Drug uptake (Muscle tissue): 0.39 % ID/g | Drug uptake [17]: 0.21 % ID/g | Drug uptake [18]: 0.17 % ID/g | Drug uptake (Liver [19]): 0.73 % ID/g | Drug uptake (Heart [20]): 0.38 % ID/g | Drug uptake (Liver [21]): 0.41 % ID/g | Drug uptake [22]: 1.48 % ID/g
Compound: N[C@]1(C(=O)O)C[C@H]([18F])C1
